According to ChEMBL document CHEMBL1773052, “3-Trifluoromethylquinoxaline N,N'-dioxides as anti-trypanosomatid agents. Identification of optimal anti-T. cruzi agents and mechanism of action studies” (J Med Chem, 2011):
Activity calls are given as the source filed them. The rule behind the calls is not given here.

Key:
Trypanosoma cruzi [1] = assay: Antitrypanosomal activity against Trypanosoma cruzi CL Brener clone epimastigotes assessed as cell death at 25 uM after 2 days by MTT assay relative to control; format: functional
Method in brief: (§1)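 Epimastigotes of each strain taken in exponential growth in BHI-tryptose with 5% FBS, 1 mL per well. Compounds added from DMSO and kept 2 days at 28 °C. Cells washed twice and resuspended in PBS-glucose (5.5 mM), then given 0.4 mg/mL MTT for 4 h at 28 °C. Lysis in SDS-isopropanol, OD read. Triplicate wells, six growth controls. PCyt taken against control, corrected for medium-only wells.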

Trypanosoma cruzi [2] = assay: Antitrypanosomal activity against Trypanosoma cruzi Tulahuen 2 epimastigotes assessed as growth inhibition at 25 uM after 5 days relative to control; format: functional; settings: Tulahuen 2, 120 h, read-out: GI
Method in brief: (§2)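 Epimastigotes grown axenically at 28 °C in BHI-tryptose + 5% FBS; a 10-day stationary culture was inoculated to 1 × 10⁶ cells/mL. Drug added from DMSO stock, final DMSO ≤0.4%, vehicle control. A600 read daily. PGI on day 5 corrects for day-0 absorbance, relative to control. […] Three independent experiments.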

Trypanosoma cruzi [3] = assay: Antitrypanosomal activity against Trypanosoma cruzi Y epimastigotes assessed as cell death at 25 uM after 2 days by MTT assay relative to control; format: functional; method in brief: as §1
Trypanosoma cruzi [4] = assay: Antitrypanosomal activity against Trypanosoma cruzi Colombiana epimastigotes assessed as cell death at 25 uM after 2 days by MTT assay relative to control; format: functional; method in brief: as §1
Leishmania braziliensis = assay: Antileishmanial activity against Leishmania braziliensis MHOM/BR/00/LTB300 promastigotes assessed as cell death after 2 days by MTT assay; format: functional; settings: MHOM/BR/00/LTB300, 48 h, read-out: ID50 (the source's name)
Method in brief: (§3)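 Parasites in exponential growth, in BHI-tryptose + 5% FBS for T. cruzi or RPMI + 5% FBS for L. braziliensis, 28 °C, 24-well plates. Compounds in DMSO; miltefosine in ethanol. 2-day exposure, two PBS-glucose (5.5 mM) washes, then MTT 0.4 mg/mL for 4 h at 28 °C. SDS-isopropanol lysis, OD read. Triplicates, six growth controls.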

Trypanosoma cruzi [5] = assay: Antitrypanosomal activity against Trypanosoma cruzi CL Brener clone trypomastigotes in parasite infected BALB/c mouse blood assessed as parasite lysis at 250 ug/ml after 24 hrs relative to control; format: functional
Method in brief: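 Blood from BALB/c mice 7 days post-infection, taken by cardiac puncture into 3.8% sodium citrate (7:3). Compounds dissolved in DMSO, diluted in PBS to 100 or 250 μg/mL. 10 μL mixed with 100 μL infected blood (~10⁶ parasites/mL), in triplicate. Shaken 10 min at RT, held 4 °C for 24 h. Parasites counted by microscopy; gentian violet 250 μg/mL as standard.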

Trypanosoma cruzi [6] = assay: Antitrypanosomal activity against Trypanosoma cruzi Y epimastigotes assessed as cell death after 2 days by MTT assay; format: functional; settings: 48 h, read-out: ID50 (the source's name); method in brief: as §3
Trypanosoma cruzi [7] = assay: Antitrypanosomal activity against Trypanosoma cruzi Tulahuen 2 epimastigotes assessed as growth inhibition after 5 days; format: functional; settings: Tulahuen 2, 120 h, read-out: ID50; method in brief: as §2
Trypanosoma cruzi [8] = assay: Inhibition of mitochondrial dehydrogenase activity in Trypanosoma cruzi Y epimastigotes at 20 uM up to 120 mins by MTT assay
Method in brief: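 Y-strain epimastigotes, 10⁶ per well in 500 μL medium, treated with 20 μM compound at 28 °C, untreated wells as time-matched controls. At each time point cells counted, then MTT (50 μL of 5 mg/mL in PBS) added for 4 h. Stopped with acidic isopropanol, A570 read. Activity given as percent of untreated control.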

Trypanosoma cruzi [9] = assay: Antitrypanosomal activity against Trypanosoma cruzi CL Brener clone epimastigotes assessed as cell death after 2 days by MTT assay; format: functional; settings: 48 h, read-out: ID50 (the source's name); method in brief: as §3
Trypanosoma cruzi [10] = assay: Antitrypanosomal activity against Trypanosoma cruzi Colombiana epimastigotes assessed as cell death after 2 days by MTT assay; format: functional; settings: 48 h, read-out: ID50 (the source's name); method in brief: as §3
[11] = Selectivity index, ratio of ID50 for mouse J774 cells to ID50 for Trypanosoma cruzi Tulahuen 2 epimastigotes; format: toxicity, cell-based; settings: J774 cells versus Trypanosoma cruzi Tulahuen 2 epimastigotes, read-out: Selectivity Index
Trypanosoma cruzi [12] = assay: Inhibition of mitochondrial dehydrogenase activity in Trypanosoma cruzi Y epimastigotes assessed as reduction of succinate excretion […] by NMR analysis
Trypanosoma cruzi [13] = assay: Inhibition of mitochondrial dehydrogenase activity in Trypanosoma cruzi Y epimastigotes assessed as reduction of acetate excretion at 5 uM […] by NMR analysis
Method in brief: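 Y-strain epimastigotes treated 2 days with 5 μM compound, 5 mL then centrifuged at 1500g for 10 min at 4 °C. Parasite-free supernatant stored at −20 °C. Before NMR, 0.3 mL supernatant mixed with 0.1 mL DMF (10 mM, internal standard) and 0.1 mL D₂O. Excreted metabolites compared with parasite-free medium control, expressed relative to DMF. Three experiments.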

Row | Compound | Activity (Trypanosoma cruzi [1]) [%] | inhibition of growth at 25 µM (Trypanosoma cruzi [2]) [%] | Activity (Trypanosoma cruzi [3]) [%] | Activity (Trypanosoma cruzi [4]) [%] | IC50 (Leishmania braziliensis) [µM] | Activity (Trypanosoma cruzi [5]) [%] | IC50 (Trypanosoma cruzi [6]) [µM] | IC50 (Trypanosoma cruzi [7]) [µM] | inhibition (Trypanosoma cruzi [8]) | IC50 (Trypanosoma cruzi [9]) [µM] | IC50 (Trypanosoma cruzi [10]) [µM] | selectivity ratio [11] | inhibition (Trypanosoma cruzi [12]) | inhibition (Trypanosoma cruzi [13])
1 | Cc1c(C(=O)Nc2ccccc2)[n+]([O-])c2ccccc2[n+]1[O-] | 32 | 10 | 0 | 24 | > 50 |  |  |  |  |  |  |  |  | 
2 | CN(C)c1ccc(C(=C2C=CC(=[N+](C)C)C=C2)c2ccc(N(C)C)cc2)cc1.[Cl-] [GENTIAN VIOLET] |  |  |  |  |  | 100 |  |  |  |  |  |  |  | 
3 | O=C(c1ccccc1)c1c(C(F)(F)F)[n+]([O-])c2ccccc2[n+]1[O-] | 97 | 100 | 100 | 100 | 1 |  | 4 | 0.9 | Active | 3.1 |  |  |  | 
4 | CCOC(=O)c1c(-c2ccccc2)[n+]([O-])c2cc(Cl)c(Cl)cc2[n+]1[O-] | 94 | 99 | 100 | 100 | 3 |  | 7.1 | 11.3 |  | 16.4 |  |  |  | 
5 | CC1CS(=O)(=O)CCN1/N=C/c1ccc([N+](=O)[O-])o1 (stereo unspecified) [NIFURTIMOX] |  | 100 |  |  |  |  | 9.7 | 7.7 | inactive | 4.9 | 3.4 | 41 |  | 
6 | COC(=O)c1c(C)[n+]([O-])c2ccccc2[n+]1[O-] | 59 | 24 | 0 | 60 | > 50 |  |  |  |  |  |  |  |  | 
7 | Cc1c(C(=O)c2ccccc2)[n+]([O-])c2cc(F)c(F)cc2[n+]1[O-] | 92 | 92 | 89 | 98 | 20.4 |  | 18.3 | 4.2 |  | 16.2 | 4.5 |  |  | 
8 | Cc1c(Sc2ccccc2)[n+]([O-])c2cc(Cl)c(Cl)cc2[n+]1[O-] | 98 | 93 | 100 | 100 | 1.4 |  | 2.9 | 6.5 | Active | < 1 | 1.7 |  | Active | Active
